≈ marks a conversion by molar mass, not a printed value.
What was measured:
Type in all cases: functional
Staphylococcus aureus [1] = experiment: Antibacterial activity against standard Staphylococcus aureus after 20 hrs by agar dilution method
Summary of the method: (§1)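 Agar dilution MIC. The inoculum came from a seed culture in Sensitivity test broth. A 5 µl portion of a cell suspension of about 10^6 CFU/ml was inoculated onto Sensitivity disk agar supplemented with 5% horse blood. Plates were incubated at 37 °C for 20 h, then MIC was read.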

Staphylococcus aureus [2] = experiment: Antibacterial activity against susceptible Staphylococcus aureus after 20 hrs by agar dilution method; summary of the method: as §1
Staphylococcus aureus [3] = experiment: Antibacterial activity against ermA-constitutive resistant Staphylococcus aureus after 20 hrs by agar dilution method; summary of the method: as §1
Staphylococcus aureus [4] = experiment: Antibacterial activity against ermB-inducible resistant Staphylococcus aureus after 20 hrs by agar dilution method; summary of the method: as §1
Staphylococcus aureus [5] = experiment: Antibacterial activity against ermC-inducible resistant Staphylococcus aureus after 20 hrs by agar dilution method; summary of the method: as §1
Streptococcus pneumoniae [6] = experiment: Antibacterial activity against susceptible Streptococcus pneumoniae after 20 hrs by agar dilution method
Summary of the method: (§2)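 MIC by agar dilution. Strains grown on blood agar plates for seed culture. About 5 µl of a suspension of roughly 10^6 CFU/ml spotted onto Sensitivity disk agar with 5% horse blood. Plates incubated at 37 °C for 20 h, then MIC read.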

Streptococcus pneumoniae [7] = experiment: Antibacterial activity against ermB-constitutive resistant Streptococcus pneumoniae after 20 hrs by agar dilution method
Summary of the method: (§3)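 Agar dilution MIC. Streptococcal strains were pre-cultured on blood agar plates. A 5 µl portion of a cell suspension of about 10^6 CFU/ml was inoculated onto Sensitivity disk agar supplemented with 5% horse blood. Plates were incubated at 37 °C for 20 h, then MIC was read.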

Streptococcus pneumoniae [8] = experiment: Antibacterial activity against ermB-inducible resistant Streptococcus pneumoniae after 20 hrs by agar dilution method; summary of the method: as §3
Streptococcus pneumoniae [9] = experiment: Antibacterial activity against mefE efflux-resistant Streptococcus pneumoniae after 20 hrs by agar dilution method; summary of the method: as §3
Streptococcus pyogenes [10] = experiment: Antibacterial activity against ermB-constitutive resistant Streptococcus pyogenes after 20 hrs by agar dilution method; summary of the method: as §3
Streptococcus pyogenes [11] = experiment: Antibacterial activity against mefE efflux-resistant Streptococcus pyogenes after 20 hrs by agar dilution method; summary of the method: as §3
Moraxella catarrhalis = experiment: Antibacterial activity against standard Moraxella catarrhalis after 20 hrs by agar dilution method; summary of the method: as §2
Haemophilus influenzae [12] = experiment: Antibacterial activity against standard Haemophilus influenzae after 20 hrs by agar dilution method; summary of the method: as §2
Haemophilus influenzae [13] = experiment: Antibacterial activity against susceptible Haemophilus influenzae after 20 hrs by agar dilution method; summary of the method: as §2

Work on CCC(=O)O[C@@H]1CC(=O)O[C@H](C)C/C=C/C=C/[C@H](OC(C)=O)[C@H](C)C[C@H](CC=O)[C@H](O[C@@H]2O[C@H](C)[C@@H](O[C@H]3C[C@@](C)(O)[C@@H](OC(=O)CC)[C@H](C)O3)[C@H](N(C)C)[C@H]2O)[C@H]1OC yielded an MIC (Staphylococcus aureus [1]) of 0.39 µg/mL (≈ 0.456 µM), an MIC (Staphylococcus aureus [2]) of 0.39 µg/mL (≈ 0.456 µM) and an MIC (Staphylococcus aureus [3]) of over 100 µg/mL. The MIC (Staphylococcus aureus [4]) was 0.39 µg/mL (≈ 0.456 µM), the MIC (Staphylococcus aureus [5]) was 0.78 µg/mL (≈ 0.911 µM) and the MIC (Streptococcus pneumoniae [6]) was 0.2 µg/mL (≈ 0.234 µM). The MIC (Streptococcus pneumoniae [7]) was over 100 µg/mL, the MIC (Streptococcus pneumoniae [8]) was 100 µg/mL (≈ 117 µM) and the MIC (Streptococcus pneumoniae [9]) was 0.2 µg/mL (≈ 0.234 µM). The MIC (Streptococcus pyogenes [10]) was over 100 µg/mL, the MIC (Streptococcus pyogenes [11]) was 0.39 µg/mL (≈ 0.456 µM) and the MIC (Moraxella catarrhalis) was 0.78 µg/mL (≈ 0.911 µM). The MIC (Haemophilus influenzae [12]) was 3.13 µg/mL (≈ 3.66 µM) and the MIC (Haemophilus influenzae [13]) was 25 µg/mL (≈ 29.2 µM).
CCC(=O)O[C@@H]1CC(=O)O[C@H](C)C[C@H](O)[C@H](N(C)CCCc2ccncc2)/C=C/[C@H](OC(C)=O)[C@H](C)C[C@H](CC=O)[C@H](O[C@@H]2O[C@H](C)[C@@H](O)[C@H](N(C)C)[C@H]2O)[C@H]1OC gave an MIC (Staphylococcus aureus [1]) of 0.78 µg/mL (≈ 0.949 µM), an MIC (Staphylococcus aureus [2]) of 1.56 µg/mL (≈ 1.9 µM) and an MIC (Staphylococcus aureus [3]) of over 100 µg/mL. The MIC (Staphylococcus aureus [4]) was 1.56 µg/mL (≈ 1.9 µM), the MIC (Staphylococcus aureus [5]) was 1.56 µg/mL (≈ 1.9 µM) and the MIC (Streptococcus pneumoniae [6]) was 0.39 µg/mL (≈ 0.474 µM). It also gave an MIC (Streptococcus pneumoniae [7]) of over 100 µg/mL, an MIC (Streptococcus pneumoniae [8]) of over 100 µg/mL and an MIC (Streptococcus pneumoniae [9]) of 1.56 µg/mL (≈ 1.9 µM). It also gave an MIC (Streptococcus pyogenes [10]) of over 100 µg/mL, an MIC (Streptococcus pyogenes [11]) of 6.25 µg/mL (≈ 7.6 µM) and an MIC (Moraxella catarrhalis) of 0.1 µg/mL (≈ 0.122 µM). The MIC (Haemophilus influenzae [12]) was 0.39 µg/mL (≈ 0.474 µM) and the MIC (Haemophilus influenzae [13]) was 3.13 µg/mL (≈ 3.81 µM).
Molecule CCC(=O)O[C@@H]1CC(=O)O[C@H](C)C[C@H](O)[C@H](N(C)CCCCc2ccccc2)/C=C/[C@H](OC(C)=O)[C@H](C)C[C@H](CC=O)[C@H](O[C@@H]2O[C@H](C)[C@@H](O[C@H]3C[C@@](C)(O)[C@@H](OC(=O)CC)[C@H](C)O3)[C@H](N(C)C)[C@H]2O)[C@H]1OC has an MIC (Staphylococcus aureus [1]) of 0.39 µg/mL (≈ 0.377 µM), an MIC (Staphylococcus aureus [2]) of 0.39 µg/mL (≈ 0.377 µM) and an MIC (Staphylococcus aureus [3]) of over 100 µg/mL. For the same molecule, the MIC (Staphylococcus aureus [4]) was 1.56 µg/mL (≈ 1.51 µM), the MIC (Staphylococcus aureus [5]) was 0.78 µg/mL (≈ 0.753 µM) and the MIC (Streptococcus pneumoniae [6]) was 0.05 µg/mL (≈ 0.0483 µM). For the same molecule, the MIC (Streptococcus pneumoniae [7]) was over 100 µg/mL, the MIC (Streptococcus pneumoniae [8]) was 12.5 µg/mL (≈ 12.1 µM) and the MIC (Streptococcus pneumoniae [9]) was 0.2 µg/mL (≈ 0.193 µM). The MIC (Streptococcus pyogenes [10]) was 100 µg/mL (≈ 96.6 µM), the MIC (Streptococcus pyogenes [11]) was 0.2 µg/mL (≈ 0.193 µM) and the MIC (Moraxella catarrhalis) was 0.78 µg/mL (≈ 0.753 µM). The MIC (Haemophilus influenzae [12]) was 3.13 µg/mL (≈ 3.02 µM) and the MIC (Haemophilus influenzae [13]) was 25 µg/mL (≈ 24.1 µM).
Work on CCC(=O)O[C@@H]1CC(=O)O[C@H](C)C[C@@H]2OC(=O)N(CCCCc3ccccc3)[C@@H]2/C=C/[C@H](OC(C)=O)[C@H](C)C[C@H](CC=O)[C@H](O[C@@H]2O[C@H](C)[C@@H](O[C@H]3C[C@@](C)(O)[C@@H](OC(=O)CC)[C@H](C)O3)[C@H](N(C)C)[C@H]2O)[C@H]1OC yielded an MIC (Staphylococcus aureus [1]) of 0.78 µg/mL (≈ 0.745 µM), an MIC (Staphylococcus aureus [2]) of 0.39 µg/mL (≈ 0.372 µM) and an MIC (Staphylococcus aureus [3]) of over 100 µg/mL. For the same molecule, the MIC (Staphylococcus aureus [4]) was 0.39 µg/mL (≈ 0.372 µM), the MIC (Staphylococcus aureus [5]) was 0.78 µg/mL (≈ 0.745 µM) and the MIC (Streptococcus pneumoniae [6]) was 0.2 µg/mL (≈ 0.191 µM). It also gave an MIC (Streptococcus pneumoniae [7]) of over 100 µg/mL, an MIC (Streptococcus pneumoniae [8]) of 100 µg/mL (≈ 95.5 µM) and an MIC (Streptococcus pneumoniae [9]) of 0.2 µg/mL (≈ 0.191 µM). For the same molecule, the MIC (Streptococcus pyogenes [10]) was over 100 µg/mL, the MIC (Streptococcus pyogenes [11]) was 0.39 µg/mL (≈ 0.372 µM) and the MIC (Moraxella catarrhalis) was 3.13 µg/mL (≈ 2.99 µM). For the same molecule, the MIC (Haemophilus influenzae [12]) was 6.25 µg/mL (≈ 5.97 µM) and the MIC (Haemophilus influenzae [13]) was over 100 µg/mL.
In the case of CCC(=O)O[C@@H]1CC(=O)O[C@H](C)C[C@@H]2OC(=O)N(Cc3ccccc3)[C@@H]2/C=C/[C@H](OC(C)=O)[C@H](C)C[C@H](CC=O)[C@H](O[C@@H]2O[C@H](C)[C@@H](O[C@H]3C[C@@](C)(O)[C@@H](OC(=O)CC)[C@H](C)O3)[C@H](N(C)C)[C@H]2O)[C@H]1OC, the MIC (Staphylococcus aureus [1]) is reported as 0.39 µg/mL (≈ 0.388 µM), the MIC (Staphylococcus aureus [2]) is reported as 0.39 µg/mL (≈ 0.388 µM) and the MIC (Staphylococcus aureus [3]) is reported as over 100 µg/mL. The MIC (Staphylococcus aureus [4]) was 0.39 µg/mL (≈ 0.388 µM), the MIC (Staphylococcus aureus [5]) was 0.78 µg/mL (≈ 0.776 µM) and the MIC (Streptococcus pneumoniae [6]) was 0.2 µg/mL (≈ 0.199 µM). The MIC (Streptococcus pneumoniae [7]) was over 100 µg/mL, the MIC (Streptococcus pneumoniae [8]) was 100 µg/mL (≈ 99.5 µM) and the MIC (Streptococcus pneumoniae [9]) was 0.2 µg/mL (≈ 0.199 µM). It also gave an MIC (Streptococcus pyogenes [10]) of over 100 µg/mL, an MIC (Streptococcus pyogenes [11]) of 0.2 µg/mL (≈ 0.199 µM) and an MIC (Moraxella catarrhalis) of 1.56 µg/mL (≈ 1.55 µM). For the same molecule, the MIC (Haemophilus influenzae [12]) was 3.13 µg/mL (≈ 3.11 µM) and the MIC (Haemophilus influenzae [13]) was 25 µg/mL (≈ 24.9 µM).
For CCC(=O)O[C@@H]1CC(=O)O[C@H](C)C[C@@H]2OC(=O)N(CCc3ccccc3)[C@@H]2/C=C/[C@H](OC(C)=O)[C@H](C)C[C@H](CC=O)[C@H](O[C@@H]2O[C@H](C)[C@@H](O[C@H]3C[C@@](C)(O)[C@@H](OC(=O)CC)[C@H](C)O3)[C@H](N(C)C)[C@H]2O)[C@H]1OC, the MIC (Staphylococcus aureus [1]) was 0.78 µg/mL (≈ 0.765 µM), the MIC (Staphylococcus aureus [2]) was 0.39 µg/mL (≈ 0.383 µM) and the MIC (Staphylococcus aureus [3]) was over 100 µg/mL. It also gave an MIC (Staphylococcus aureus [4]) of 6.25 µg/mL (≈ 6.13 µM), an MIC (Staphylococcus aureus [5]) of 1.56 µg/mL (≈ 1.53 µM) and an MIC (Streptococcus pneumoniae [6]) of 0.2 µg/mL (≈ 0.196 µM). It also gave an MIC (Streptococcus pneumoniae [7]) of over 100 µg/mL, an MIC (Streptococcus pneumoniae [8]) of 50 µg/mL (≈ 49.1 µM) and an MIC (Streptococcus pneumoniae [9]) of 0.2 µg/mL (≈ 0.196 µM). It also gave an MIC (Streptococcus pyogenes [10]) of over 100 µg/mL, an MIC (Streptococcus pyogenes [11]) of 0.1 µg/mL (≈ 0.0981 µM) and an MIC (Moraxella catarrhalis) of 0.78 µg/mL (≈ 0.765 µM). For the same molecule, the MIC (Haemophilus influenzae [12]) was 3.13 µg/mL (≈ 3.07 µM) and the MIC (Haemophilus influenzae [13]) was 25 µg/mL (≈ 24.5 µM).
CC[C@H]1OC(=O)[C@H](C)[C@@H](O[C@H]2C[C@@](C)(OC)[C@@H](O)[C@H](C)O2)[C@H](C)[C@@H](O[C@@H]2O[C@H](C)C[C@H](N(C)C)[C@H]2O)[C@](C)(OC)C[C@@H](C)C(=O)[C@H](C)[C@@H](O)[C@]1(C)O [CLARITHROMYCIN] showed an MIC (Staphylococcus aureus [1]) of 0.1 µg/mL (≈ 0.134 µM), an MIC (Staphylococcus aureus [2]) of 0.1 µg/mL (≈ 0.134 µM) and an MIC (Staphylococcus aureus [3]) of over 100 µg/mL. It also gave an MIC (Staphylococcus aureus [4]) of over 100 µg/mL, an MIC (Staphylococcus aureus [5]) of 1.56 µg/mL (≈ 2.09 µM) and an MIC (Streptococcus pneumoniae [6]) of 0.025 µg/mL (≈ 0.0334 µM). For the same molecule, the MIC (Streptococcus pneumoniae [7]) was over 100 µg/mL, the MIC (Streptococcus pneumoniae [8]) was over 100 µg/mL and the MIC (Streptococcus pneumoniae [9]) was 0.78 µg/mL (≈ 1.04 µM). The MIC (Streptococcus pyogenes [10]) was over 100 µg/mL, the MIC (Streptococcus pyogenes [11]) was 3.13 µg/mL (≈ 4.18 µM) and the MIC (Moraxella catarrhalis) was 0.1 µg/mL (≈ 0.134 µM). For the same molecule, the MIC (Haemophilus influenzae [12]) was 1.56 µg/mL (≈ 2.09 µM) and the MIC (Haemophilus influenzae [13]) was 6.25 µg/mL (≈ 8.36 µM).
